# Values joined by “and” are separate entries in the source; they are usually repeats but may differ in a detail not shown here. Equal values may be shown once. Active and inactive are the calls of the source. The rule behind the calls is not given here.
# Tests used:
# [1] = molecular target: T1, 5-demethoxyubiquinone hydroxylase, mitochondrial (Homo sapiens) (UniProt Q99807); assay: Inhibition of COQ7 in human HeLa cells assessed as UQ10 level per well at 10 uM after 2 days by HPLC analysis; type: cell-based
# T1 sequence (whole entry): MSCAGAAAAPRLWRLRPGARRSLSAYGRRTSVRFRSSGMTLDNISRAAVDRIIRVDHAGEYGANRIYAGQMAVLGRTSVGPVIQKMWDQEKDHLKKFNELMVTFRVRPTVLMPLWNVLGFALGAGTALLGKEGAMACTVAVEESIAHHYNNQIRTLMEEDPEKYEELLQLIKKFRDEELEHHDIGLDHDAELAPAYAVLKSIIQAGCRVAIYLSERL
# Summary of the method: (§1)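 HeLa cells cultured overnight, then exposed 48 hr to compound (single 30 µM screen, 10 µM, or graded doses); 0.5-1.0% DMSO controls. Quinones extracted with ethanol/n-hexane after K3Fe(CN)6 oxidation and UQ9 internal standard, then resolved by C18 HPLC with UV at 275 nm. DMQ10 and UQ10 reported as ng/well and DMQ10 as % of total quinone; mean of duplicates.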
# [2] = (§2) Cytotoxicity against human WI38 cells assessed as growth inhibition after 4 days by cell-titer-Glo assay; type: cell-based, WI-38; conditions: WI-38 cells
# Summary of the method: (§3)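 WI-38 normal fibroblasts grown in DMEM + 10% FBS at 37 °C, 5% CO2. Pre-cultured 24 hr, then exposed to compound at 0-30 µM for 4 days. Viability read by CellTiter-Glo 2.0; GI50 by linear interpolation of concentration-response curves, mean of triplicates.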
# [3] = molecular target: T1, 5-demethoxyubiquinone hydroxylase, mitochondrial (Homo sapiens); assay: Inhibition of COQ7 in human HeLa cells assessed as DMQ10 level per well at 10 uM after 2 days by HPLC analysis; type: cell-based; summary of the method: as §1
# [4] = molecular target: T1, 5-demethoxyubiquinone hydroxylase, mitochondrial (Homo sapiens); assay: Inhibition of COQ7 in human HeLa cells assessed as DMQ10 level per well at 10 uM after 2 days by HPLC analysis relative to control; type: cell-based; set-up: scale not given: the % may be the effect or the level left; summary of the method: as §1
# [5] = molecular target: T1, 5-demethoxyubiquinone hydroxylase, mitochondrial (Homo sapiens); assay: Inhibition of COQ7 in human HeLa cells assessed as DMQ10 accumulation at 10 uM after 2 days by HPLC analysis relative to control; type: cell-based; set-up: scale not given: the % may be the effect or the level left; summary of the method: as §1
# [6] = molecular target: T1, 5-demethoxyubiquinone hydroxylase, mitochondrial (Homo sapiens); assay: Inhibition of COQ7 in human HeLa cells assessed as DMQ10 accumulation at 30 uM after 2 days by HPLC analysis relative to control; type: cell-based; set-up: scale not given: the % may be the effect or the level left; summary of the method: as §1
# PANC-1 = assay: Growth inhibition of human PANC1 cells after 3 days by cell-titer-Glo assay; type: functional; conditions: PANC-1, 72 h
# Summary of the method: (§4)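 Cells pre-cultured 24 hr, then exposed to a range of compound concentrations for a further 3 days. Viable cells counted by CellTiter-Glo 2.0 luminescence; GI50 obtained by linear interpolation of concentration-response curves, mean of triplicates. Medium: DMEM + 10% FBS for HeLa and PANC-1, EMEM for C3A, F-12K for PC-3; 37 °C, 5% CO2.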
# WI-38 = assay: as §2; type: cell-based; conditions: wi-38, 96 h, 96 h; summary of the method: as §3
# C3A [7] = assay: Growth inhibition of human C3A cells assessed as growth inhibition after 3 days by cell-titer-Glo assay; type: functional; conditions: 72 h; summary of the method: as §4
# [8] = molecular target: T1, 5-demethoxyubiquinone hydroxylase, mitochondrial (Homo sapiens); assay: Inhibition of COQ7 in human C3A cells assessed as DMQ10 level per well at 10 uM after 1 day by HPLC analysis (reference value: 7.4 ng); type: cell-based
# Summary of the method: (§5)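 Cells (2 or 4 x 10^5/well) cultured overnight, then exposed 24 hr to compound at 10 µM; DMSO controls. Cells suspended in PBS with 5% K3Fe(CN)6, 0.12 µg UQ9 added as internal standard, quinones extracted in ethanol/n-hexane (2:5). Reverse-phase C18 HPLC, isocratic diisopropyl ether/methanol (1:9), 30 °C, UV 275 nm; DMQ10 at 10.2 min. DMQ10 reported as ng/well and % of total quinone; duplicate wells.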
# PC-3 = assay: Cytotoxicity against human PC3 cells assessed as growth inhibition after 3 days by cell-titer-Glo assay; type: functional; conditions: PC-3, 72 h; summary of the method: as §4
# C3A [9] = assay: Antiproliferative activity against human C3A cells at 10 uM assessed as increase in cell death incubated for 24 hrs and measured after 3 days
# [10] = molecular target: T1, 5-demethoxyubiquinone hydroxylase, mitochondrial (Homo sapiens); assay: Inhibition of COQ7 in human PANC1 cells assessed as DMQ10 accumulation at 10 uM after 24 hrs by HPLC analysis relative to control; type: cell-based; set-up: scale not given: the % may be the effect or the level left; conditions: PANC-1; summary of the method: as §5
# HeLa = assay: Growth inhibition of human HeLa cells assessed as growth inhibition after 3 days by cell-titer-Glo assay; type: functional; conditions: 72 h; summary of the method: as §4
# C3A [11] = assay: Growth inhibition of human C3A cells after 3 days in presence of 10 mM 2-DG by cell-titer-Glo assay; type: functional; conditions: 72 h
# Summary of the method: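 C3A cells in EMEM + 10% FBS with 10 mM 2-deoxyglucose in the medium to block glycolysis. Pre-cultured 24 hr, then exposed to graded compound concentrations for 3 further days. Viable cells quantified by CellTiter-Glo 2.0; GI50 by linear interpolation, mean of triplicates.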
# [12] = molecular target: T1, 5-demethoxyubiquinone hydroxylase, mitochondrial (Homo sapiens); assay: Inhibition of COQ7 in human HeLa cells assessed as DMQ10 level per well at 10 uM after 1 day by HPLC analysis (reference value: 6.8 ng); type: cell-based; summary of the method: as §5
# [13] = molecular target: T1, 5-demethoxyubiquinone hydroxylase, mitochondrial (Homo sapiens); assay: Inhibition of COQ7 in human PC3 cells assessed as DMQ10 accumulation at 10 uM after 24 hrs by HPLC analysis relative to control; type: cell-based; set-up: scale not given: the % may be the effect or the level left; conditions: PC-3; summary of the method: as §5
# [14] = molecular target: T1, 5-demethoxyubiquinone hydroxylase, mitochondrial (Homo sapiens); assay: Inhibition of COQ7 in human PANC1 cells assessed as DMQ10 accumulation at 10 uM after 1 day by HPLC analysis relative to control; type: cell-based; set-up: scale not given: the % may be the effect or the level left; conditions: PANC-1; summary of the method: as §5
# [15] = molecular target: T1, 5-demethoxyubiquinone hydroxylase, mitochondrial (Homo sapiens); assay: Inhibition of COQ7 in human HeLa cells assessed as DMQ10 accumulation at 5 uM after 2 days by HPLC analysis; type: cell-based; summary of the method: as §1
# [16] = molecular target: T1, 5-demethoxyubiquinone hydroxylase, mitochondrial (Homo sapiens); assay: Inhibition of COQ7 in human C3A cells assessed as DMQ10 accumulation at 10 uM after 1 day by HPLC analysis relative to control; type: cell-based; set-up: scale not given: the % may be the effect or the level left; summary of the method: as §5
# [17] = molecular target: T1, 5-demethoxyubiquinone hydroxylase, mitochondrial (Homo sapiens); assay: Inhibition of COQ7 in human HeLa cells assessed as DMQ10 accumulation at 20 uM after 2 days by HPLC analysis; type: cell-based; summary of the method: as §1
# [18] = molecular target: T1, 5-demethoxyubiquinone hydroxylase, mitochondrial (Homo sapiens); assay: Inhibition of COQ7 in human PC3 cells assessed as DMQ10 accumulation at 10 uM after 1 day by HPLC analysis relative to control; type: cell-based; set-up: scale not given: the % may be the effect or the level left; conditions: PC-3; summary of the method: as §5
# [19] = molecular target: T1, 5-demethoxyubiquinone hydroxylase, mitochondrial (Homo sapiens); assay: Inhibition of COQ7 in human HeLa cells assessed as DMQ10 accumulation at 10 uM after 1 day by HPLC analysis relative to control; type: cell-based; set-up: scale not given: the % may be the effect or the level left; summary of the method: as §5
# [20] = molecular target: T1, 5-demethoxyubiquinone hydroxylase, mitochondrial (Homo sapiens); assay: Inhibition of COQ7 in human BxPC3 cells assessed as DMQ10 accumulation at 10 uM after 1 day by HPLC analysis relative to control; type: cell-based; set-up: scale not given: the % may be the effect or the level left; conditions: BXPC-3; summary of the method: as §5
Compound,Activity [1] [ng],GI50 at 96 h [2] [µM],Activity [3] [ng],Activity [4] [%],other results
Oc1cc(C2CCCCC2)nn1-c1ccccn1,5.9,9.1,5.5,20.7,–
Oc1cc(-c2ccccc2)nn1-c1ccncc1,33.7,> 30,0,0,–
Oc1cc(-c2ccccc2)nn1-c1ccccn1,17.1,20.8,1.3,7.1,Activity [5]: 19.3%; Activity [6]: > 30%
Nc1ccc(-n2nc(-c3ccccc3)cc2O)nc1,23.4,> 30,2.6,10,–
Oc1cc(-c2ccccc2)nn1-c1ccccc1,28.5,> 30,0,0,–
CS(=O)(=O)c1ccc(-n2nc(-c3ccccc3)cc2O)nc1,17.8,> 30,2.2,11,–
COc1ccc(-n2nc(-c3ccccc3)cc2O)nc1,6.7,25.4,0,0,–
Oc1cc(-c2ccccc2)nn1-c1cccnc1,23.7,> 30,0,0,–
Oc1cc(-c2ccccc2)nn1-c1ccc(C(F)(F)F)cn1,9.4,9.4,9.2,49.5,–
Oc1cc(-c2ccccc2)nn1-c1cc(Cl)ccn1,22.7,> 30,0,0,–
Oc1cc(-c2ccccc2)nn1-c1ncccc1Cl,20.7,> 30,0,0,–
Oc1cc(-c2ccccc2)nn1-c1ccc(F)cn1,14.8,28.9,1.8,10.8,–
Oc1cc(-c2ccccc2)nn1-c1ccc(Cl)cn1,12.2,19,13.2,52,GI50 (PANC-1): > 12 µM; GI50 (WI-38): 19 µM; GI50 (C3A [7]): 9 µM; Activity [8]: 7.8 ng; GI50 (PC-3): > 12 µM; Activity (C3A [9]): inactive; Activity [10]: 11.4%; GI50 (HeLa): > 12 µM; GI50 (C3A [11]): 6.1 µM; Activity [12]: 7.9 ng; Activity [13]: 27.6%
Oc1cc(C2CCCC2)nn1-c1ccccn1,12.1,12.7,5.8,32.4,–
Oc1cc(CC2CCCCC2)nn1-c1ccccn1,8.8,17.5,6.6,42.9,–
Oc1cc(C2CCC2)nn1-c1ccccn1,24.4,25,0,0,–
Clc1cc(-c2ccccc2)nn1-c1ccccn1,35.7,> 30,0,0,–
Cc1ccc(-n2nc(-c3ccccc3)cc2O)nc1,15.4,–,7.3,32.2,GI50 (PANC-1): > 12 µM; GI50 (WI-38): 26.3 µM and > 12 µM; GI50 (C3A [7]): 18.5 µM; GI50 (PC-3): > 12 µM; Activity (C3A [9]): inactive; Activity [10]: 8.7%; GI50 (HeLa): > 12 µM; GI50 (C3A [11]): 20.2 µM; Activity [13]: 14%
Oc1cc(CCc2ccccc2)nn1-c1ccccn1,8.8,9.6,9.3,51.4,–
Oc1c(I)cc(Cl)c2cccnc12,–,–,–,–,Activity [14]: < 5%; Activity [15]: Active; Activity [16]: > 20%; Activity [17]: inactive; Activity [18]: < 5%; Activity [19]: > 20%; Activity [20]: < 5%
